Reference: ChEMBL document CHEMBL2040809, “Synthesis and biological activity evaluation of cytidine-5'-deoxy-5-fluoro-N-[(alkoxy/aryloxy)] carbonyl-cyclic 2',3'-carbonates” (Eur J Med Chem, 2012)
Values after ≈ are worked out from the molar mass of the structure shown.

System: Salmonella typhimurium
Test: Mutagenic activity in Salmonella typhimurium TA102 at 0.312 to 5 mg/plate measured after incubation of upside down for 48 hrs in presence of liver S9 mixture
Type: toxicity, organism-based
Settings: salmonella enterica subsp. enterica serovar typhimurium, s9, 48 h
Method in brief: (§1)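 Plate incorporation trial (Trial I) with histidine-dependent auxotrophs. Revertant colonies are counted against the concurrent vehicle control. Each dose and each control, including negative, vehicle and positive reference mutagens, run in triplicate plates.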

| SMILES | Activity |
| --- | --- |
| CC(C)CCOC(=O)Nc1nc(=O)n([C@@H]2O[C@H](C)[C@H]3OC(=O)O[C@H]32)cc1F | Non-toxic |

System: Salmonella typhimurium
Test: Mutagenic activity in Salmonella typhimurium TA100 at 0.312 to 5 mg/plate measured after incubation of upside down for 48 hrs in absence of liver S9 mixture
Type: toxicity, organism-based
Settings: salmonella enterica subsp. enterica serovar typhimurium
Method in brief: as §1

| SMILES | Activity |
| --- | --- |
| CC(C)CCOC(=O)Nc1nc(=O)n([C@@H]2O[C@H](C)[C@H]3OC(=O)O[C@H]32)cc1F | Non-toxic |

System: Salmonella typhimurium
Test: Mutagenic activity in Salmonella typhimurium TA1535 at 0.312 to 5 mg/plate preincubated for 20 mins before addition in absence of liver S9 mixture
Type: toxicity, organism-based
Settings: salmonella enterica subsp. enterica serovar typhimurium
Method in brief: (§2)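 Pre-incubation trial (Trial II) with histidine-dependent auxotrophs. Test solution is pre-incubated with bacterial suspension and S9 mix (10% v/v) or substitution buffer before plating on selective agar. Revertant colonies are counted against the concurrent vehicle control. Triplicate plates per dose and per control (negative, vehicle, positive reference mutagens).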

| SMILES | Activity |
| --- | --- |
| CC(C)CCOC(=O)Nc1nc(=O)n([C@@H]2O[C@H](C)[C@H]3OC(=O)O[C@H]32)cc1F | Non-toxic |

System: MCF7
Test: Cytotoxicity against human MCF7 cells after 3 days MTT assay
Type: functional, cell-based
Settings: MCF7, 72 h
Method in brief: (§3)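 Cells held as monolayers in DMEM with 10% supplement. Seeded in 96-well plates on day 0 at densities set by doubling time: 1 × 10⁴/mL for HeLa and NCI-69, 2 × 10⁴/mL for MCF-7, 3 × 10⁴/mL for PZ-HPV-7. Five dilutions (10⁻⁸–5 × 10⁻⁶ mol/l), freshly prepared, added for 72 h. Growth read by MTT (succinate dehydrogenase activity); IC50 derived.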

| SMILES | IC50 [µg/mL] |
| --- | --- |
| CC(C)CCOC(=O)Nc1nc(=O)n([C@@H]2O[C@H](C)[C@H]3OC(=O)O[C@H]32)cc1F | 100 (≈ 260 µM) |
| O=c1[nH]cc(F)c(=O)[nH]1 [FLUOROURACIL] | 690 (≈ 5300 µM) |

System: Salmonella typhimurium
Test: Mutagenic activity in Salmonella typhimurium TA1537 at 0.312 to 5 mg/plate measured after incubation of upside down for 48 hrs in absence of liver S9 mixture
Type: toxicity, organism-based
Settings: salmonella enterica subsp. enterica serovar typhimurium
Method in brief: as §1

| SMILES | Activity |
| --- | --- |
| CC(C)CCOC(=O)Nc1nc(=O)n([C@@H]2O[C@H](C)[C@H]3OC(=O)O[C@H]32)cc1F | Non-toxic |

System: Salmonella typhimurium
Test: Mutagenic activity in Salmonella typhimurium TA98 at 0.312 to 5 mg/plate preincubated for 20 mins before addition in absence of liver S9 mixture
Type: toxicity, organism-based
Settings: salmonella enterica subsp. enterica serovar typhimurium
Method in brief: as §2

| SMILES | Activity |
| --- | --- |
| CC(C)CCOC(=O)Nc1nc(=O)n([C@@H]2O[C@H](C)[C@H]3OC(=O)O[C@H]32)cc1F | Non-toxic |

System: Salmonella typhimurium
Test: Mutagenic activity in Salmonella typhimurium TA102 at 0.312 to 5 mg/plate measured after incubation of upside down for 48 hrs in absence of liver S9 mixture
Type: toxicity, organism-based
Settings: salmonella enterica subsp. enterica serovar typhimurium
Method in brief: as §1

| SMILES | Activity |
| --- | --- |
| CC(C)CCOC(=O)Nc1nc(=O)n([C@@H]2O[C@H](C)[C@H]3OC(=O)O[C@H]32)cc1F | Non-toxic |

System: Salmonella typhimurium
Test: Mutagenic activity in Salmonella typhimurium TA100 at 0.312 to 5 mg/plate preincubated for 20 mins before addition in absence of liver S9 mixture
Type: toxicity, organism-based
Settings: salmonella enterica subsp. enterica serovar typhimurium
Method in brief: as §2

| SMILES | Activity |
| --- | --- |
| CC(C)CCOC(=O)Nc1nc(=O)n([C@@H]2O[C@H](C)[C@H]3OC(=O)O[C@H]32)cc1F | Non-toxic |

System: Salmonella typhimurium
Test: Mutagenic activity in Salmonella typhimurium TA1537 at 0.312 to 5 mg/plate measured after incubation of upside down for 48 hrs in presence of liver S9 mixture
Type: toxicity, organism-based
Settings: salmonella enterica subsp. enterica serovar typhimurium, s9, 48 h
Method in brief: as §1

| SMILES | Activity |
| --- | --- |
| CC(C)CCOC(=O)Nc1nc(=O)n([C@@H]2O[C@H](C)[C@H]3OC(=O)O[C@H]32)cc1F | Non-toxic |

System: Salmonella typhimurium
Test: Mutagenic activity in Salmonella typhimurium TA1535 at 0.312 to 5 mg/plate preincubated for 20 mins before addition in presence of liver S9 mixture
Type: toxicity, organism-based
Settings: salmonella enterica subsp. enterica serovar typhimurium
Method in brief: as §2

| SMILES | Activity |
| --- | --- |
| CC(C)CCOC(=O)Nc1nc(=O)n([C@@H]2O[C@H](C)[C@H]3OC(=O)O[C@H]32)cc1F | Non-toxic |

System: Salmonella typhimurium
Test: Mutagenic activity in Salmonella typhimurium TA1537 at 0.312 to 5 mg/plate preincubated for 20 mins before addition in presence of liver S9 mixture
Type: toxicity, organism-based
Settings: salmonella enterica subsp. enterica serovar typhimurium
Method in brief: as §2

| SMILES | Activity |
| --- | --- |
| CC(C)CCOC(=O)Nc1nc(=O)n([C@@H]2O[C@H](C)[C@H]3OC(=O)O[C@H]32)cc1F | Non-toxic |

System: Salmonella typhimurium
Test: Mutagenic activity in Salmonella typhimurium TA98 at 0.312 to 5 mg/plate measured after incubation of upside down for 48 hrs in absence of liver S9 mixture
Type: toxicity, organism-based
Settings: salmonella enterica subsp. enterica serovar typhimurium
Method in brief: as §1

| SMILES | Activity |
| --- | --- |
| CC(C)CCOC(=O)Nc1nc(=O)n([C@@H]2O[C@H](C)[C@H]3OC(=O)O[C@H]32)cc1F | Non-toxic |

System: not listed separately
Test: Cytotoxicity against human PZ-HPV-7 cells after 3 days MTT assay
Type: functional, cell-based
Settings: 72 h
Method in brief: as §3

| SMILES | IC50 [µg/mL] |
| --- | --- |
| CC(C)CCOC(=O)Nc1nc(=O)n([C@@H]2O[C@H](C)[C@H]3OC(=O)O[C@H]32)cc1F | 350 (≈ 908 µM) |
| O=c1[nH]cc(F)c(=O)[nH]1 [FLUOROURACIL] | 170 (≈ 1310 µM) |

System: Salmonella typhimurium
Test: Mutagenic activity in Salmonella typhimurium TA1537 at 0.312 to 5 mg/plate preincubated for 20 mins before addition in absence of liver S9 mixture
Type: toxicity, organism-based
Settings: salmonella enterica subsp. enterica serovar typhimurium
Method in brief: as §2

| SMILES | Activity |
| --- | --- |
| CC(C)CCOC(=O)Nc1nc(=O)n([C@@H]2O[C@H](C)[C@H]3OC(=O)O[C@H]32)cc1F | Non-toxic |

System: Salmonella typhimurium
Test: Mutagenic activity in Salmonella typhimurium TA102 at 0.312 to 5 mg/plate preincubated for 20 mins before addition in presence of liver S9 mixture
Type: toxicity, organism-based
Settings: salmonella enterica subsp. enterica serovar typhimurium
Method in brief: as §2

| SMILES | Activity |
| --- | --- |
| CC(C)CCOC(=O)Nc1nc(=O)n([C@@H]2O[C@H](C)[C@H]3OC(=O)O[C@H]32)cc1F | Non-toxic |

System: Salmonella typhimurium
Test: Mutagenic activity in Salmonella typhimurium TA102 at 0.312 to 5 mg/plate preincubated for 20 mins before addition in absence of liver S9 mixture
Type: toxicity, organism-based
Settings: salmonella enterica subsp. enterica serovar typhimurium
Method in brief: as §2

| SMILES | Activity |
| --- | --- |
| CC(C)CCOC(=O)Nc1nc(=O)n([C@@H]2O[C@H](C)[C@H]3OC(=O)O[C@H]32)cc1F | Non-toxic |

System: HeLa
Test: Cytotoxicity against human HeLa cells after 3 days MTT assay
Type: functional, cell-based
Settings: 72 h
Method in brief: as §3

| SMILES | IC50 [µg/mL] |
| --- | --- |
| CC(C)CCOC(=O)Nc1nc(=O)n([C@@H]2O[C@H](C)[C@H]3OC(=O)O[C@H]32)cc1F | 0.13 (≈ 0.337 µM) |
| O=c1[nH]cc(F)c(=O)[nH]1 [FLUOROURACIL] | 0.04 (≈ 0.308 µM) |

System: Salmonella typhimurium
Test: Mutagenic activity in Salmonella typhimurium TA1535 at 0.312 to 5 mg/plate measured after incubation of upside down for 48 hrs in presence of liver S9 mixture
Type: toxicity, organism-based
Settings: salmonella enterica subsp. enterica serovar typhimurium, s9, 48 h
Method in brief: as §1

| SMILES | Activity |
| --- | --- |
| CC(C)CCOC(=O)Nc1nc(=O)n([C@@H]2O[C@H](C)[C@H]3OC(=O)O[C@H]32)cc1F | Non-toxic |

System: Salmonella typhimurium
Test: Mutagenic activity in Salmonella typhimurium TA98 at 0.312 to 5 mg/plate measured after incubation of upside down for 48 hrs in presence of liver S9 mixture
Type: toxicity, organism-based
Settings: salmonella enterica subsp. enterica serovar typhimurium, s9, 48 h
Method in brief: as §1

| SMILES | Activity |
| --- | --- |
| CC(C)CCOC(=O)Nc1nc(=O)n([C@@H]2O[C@H](C)[C@H]3OC(=O)O[C@H]32)cc1F | Non-toxic |

System: Salmonella typhimurium
Test: Mutagenic activity in Salmonella typhimurium TA98 at 0.312 to 5 mg/plate preincubated for 20 mins before addition in presence of liver S9 mixture
Type: toxicity, organism-based
Settings: salmonella enterica subsp. enterica serovar typhimurium
Method in brief: as §2

| SMILES | Activity |
| --- | --- |
| CC(C)CCOC(=O)Nc1nc(=O)n([C@@H]2O[C@H](C)[C@H]3OC(=O)O[C@H]32)cc1F | Non-toxic |

System: Salmonella typhimurium
Test: Mutagenic activity in Salmonella typhimurium TA100 at 0.312 to 5 mg/plate preincubated for 20 mins before addition in presence of liver S9 mixture
Type: toxicity, organism-based
Settings: salmonella enterica subsp. enterica serovar typhimurium
Method in brief: as §2

| SMILES | Activity |
| --- | --- |
| CC(C)CCOC(=O)Nc1nc(=O)n([C@@H]2O[C@H](C)[C@H]3OC(=O)O[C@H]32)cc1F | Non-toxic |

System: Salmonella typhimurium
Test: Mutagenic activity in Salmonella typhimurium TA100 at 0.312 to 5 mg/plate measured after incubation of upside down for 48 hrs in presence of liver S9 mixture
Type: toxicity, organism-based
Settings: salmonella enterica subsp. enterica serovar typhimurium, s9, 48 h
Method in brief: as §1

| SMILES | Activity |
| --- | --- |
| CC(C)CCOC(=O)Nc1nc(=O)n([C@@H]2O[C@H](C)[C@H]3OC(=O)O[C@H]32)cc1F | Non-toxic |

System: NCI-H69
Test: Cytotoxicity against human NCI-H69 cells after 3 days MTT assay
Type: functional, cell-based
Settings: NCI-H69, 72 h
Method in brief: as §3

| SMILES | IC50 [µg/mL] |
| --- | --- |
| CC(C)CCOC(=O)Nc1nc(=O)n([C@@H]2O[C@H](C)[C@H]3OC(=O)O[C@H]32)cc1F | 310 (≈ 804 µM) |
| O=c1[nH]cc(F)c(=O)[nH]1 [FLUOROURACIL] | 280 (≈ 2150 µM) |

System: Salmonella typhimurium
Test: Mutagenic activity in Salmonella typhimurium TA1535 at 0.312 to 5 mg/plate measured after incubation of upside down for 48 hrs in absence of liver S9 mixture
Type: toxicity, organism-based
Settings: salmonella enterica subsp. enterica serovar typhimurium
Method in brief: as §1

| SMILES | Activity |
| --- | --- |
| CC(C)CCOC(=O)Nc1nc(=O)n([C@@H]2O[C@H](C)[C@H]3OC(=O)O[C@H]32)cc1F | Non-toxic |
